Source: PubChem (Broad Institute)
PAX8 inh HTS = inhibitors of PAX8 transcriptional activity in RMG-I cells. inhibition, % at 12.6 µM. 1.2% of 360,000 active. RMG-I TPO-luciferase reporter, SteadyGlo, 24 h. AID 652154;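 active = mean replicate inhibition at least 60% with every replicate also reaching 60%; inconclusive = only one of the two criteria is met; inactive = mean below 60% and not all replicates reaching 60%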;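 also: luciferase light reporting Pax8 driven TPO promoter activity; plate controls were median of neutral control wells for no effect and mitoxantrone controls for full effect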
Cneo AK release = causes C. neoformans cell lysis; adenylate kinase release luminescence, 4 h; normalised: neutral wells 0, clomiphene wells 100; AID 651654; 0.2% of 360,000 active; lysis activity, % at 15 µM;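 active = mean lysis activity across replicates of at least 80%, whatever share of replicates individually reach that level; inactive = mean lysis activity below 80%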
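Material: C. neoformans cells; Schedule: 4 h static compound exposure, 37 °C, read 1 h post-reagent; Measured by: adenylate kinase release luminescence; Read-out: signal increase indicating cell lysis; Controls: Clomiphene as positive lysis control.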
CDK5 inh = CDK5/p35 (human) kinase inhibition | Recombinant CDK5/p35, ADP-Glo luminescence, 60 min | Q00535+Q15078 | inhibition, % at 10 µM | 0.01% of 330,000 active;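 active = highest replicate inhibition of at least 50% and at least 75% of replicates reaching 50%; inconclusive = only one of the two criteria met; inactive = both criteria failed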;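 also: plate controls were DMSO neutral control for no effect and GW8510 at 10 µM for full effect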
Target sequence (Q00535 whole entry, looked up): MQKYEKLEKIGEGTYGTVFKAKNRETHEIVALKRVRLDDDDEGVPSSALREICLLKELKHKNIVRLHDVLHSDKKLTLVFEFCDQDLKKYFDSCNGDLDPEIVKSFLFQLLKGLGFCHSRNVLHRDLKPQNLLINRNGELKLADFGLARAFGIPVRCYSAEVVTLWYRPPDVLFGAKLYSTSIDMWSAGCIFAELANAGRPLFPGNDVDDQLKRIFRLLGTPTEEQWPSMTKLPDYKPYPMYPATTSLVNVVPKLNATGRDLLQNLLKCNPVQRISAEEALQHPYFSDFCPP
Target sequence (Q15078 whole entry, looked up): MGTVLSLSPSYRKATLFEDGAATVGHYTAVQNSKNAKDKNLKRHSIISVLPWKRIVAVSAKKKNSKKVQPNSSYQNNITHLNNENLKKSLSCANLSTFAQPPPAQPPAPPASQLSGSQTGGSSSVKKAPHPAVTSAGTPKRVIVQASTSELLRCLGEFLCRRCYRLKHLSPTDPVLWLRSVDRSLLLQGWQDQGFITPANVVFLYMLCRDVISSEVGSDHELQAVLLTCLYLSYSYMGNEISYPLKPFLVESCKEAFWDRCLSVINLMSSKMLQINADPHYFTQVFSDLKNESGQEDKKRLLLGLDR
HIV Env fusion = inhibitors of HIV Env-mediated cell fusion; inhibition, % at 12.3 µM; 1.1% of 360,000 active; HeLa-JRFL Env/CEM21 cell fusion, luciferase;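 active = mean replicate inhibition score of at least 50 and every replicate individually at or above 50; inconclusive = only one of the two criteria met; inactive = mean below 50 and not all replicates reaching 50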;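 also: 0% = plate neutral controls and 100% = maraviroc near 300 nM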
dFosB activator = enhances mouse delta FosB homodimer DNA binding; P13346; purified delta FosB, TAMRA-CDK5 oligo fluorescence polarization; percent of positive-control signal above neutral wells; activation, % at 25 µM; 0.99% of 340,000 active; AID 493131;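 active = mean activation above about 17%, with every replicate also reaching it, limit read from the data, passing the limit was not always enough; inconclusive = only one of the two conditions met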
INS-1E GSIS act = primary screen for activators of insulin secretion dependent on glucose, INS-1E cells, GLuc reporter luminescence; INS-1E GLuc reporter insulin secretion, 2-3 h; activation, % at 16.6 µM; 0.61% of 370,000 active; AID 743287;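 active = lowest replicate activation of at least 40%, so every replicate reaches that level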;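 also: 0% = median of neutral control wells and 100% = median of IBMX positive control wells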
Active calls of the source: *; ? = inconclusive; · = no result given; [ ] = remark or other dose. Most compounds without a hit are left out; they make up all but 2.9% or so of the library.

SMILES	PAX8 inh HTS	Cneo AK release	CDK5 inh	HIV Env fusion	dFosB activator	INS-1E GSIS act
COc1ccc(S(=O)(=O)Nc2ccc3c(c2)CC(=O)N([C@H](C)CO)C[C@H](C)[C@@H](CN(C)Cc2ccc(Cl)c(Cl)c2)O3)cc1	75*	1	·	23[16.7 µM]	·	-9
NC(=O)CSc1nc2ccccc2c(=O)n1-c1ccccc1	-3	-1	1	11	0	-1
O=C(NCC1CCCO1)C(=O)NCC(c1ccco1)N1CCN(c2ccc(F)cc2)CC1 (stereo not given)	34	-3	-1	·	-5	-6
C[C@H]1CCCCO[C@@H](CN(C)Cc2ccc(C(F)(F)F)cc2)[C@@H](C)CN([C@@H](C)CO)C(=O)c2cc(NC(=O)Cc3ccccc3)ccc2O1	82*	5	·	75*[16.7 µM]	·	-7
C[C@@H]1CCCCO[C@H](CN(C)CC2CC2)[C@@H](C)CN([C@H](C)CO)C(=O)c2cc(NC(=O)Nc3ccccc3)ccc2O1	-23	-4	·	-11[16.7 µM]	·	3
COc1ccc(-c2cc3c(=O)n(CC(=O)NCc4ccccc4F)ncn3n2)cc1	-2	-2	0	-10	-3	-2
CSc1ccc(/C=N/N(C)S(=O)(=O)c2ccc(C)cc2)cc1	5	1	3	25	-9	121*
CN1C(=O)c2cc(NS(=O)(=O)c3cccc(F)c3)ccc2OC[C@@H]2O[C@@H](CC(=O)O)CC[C@H]21	-10	97*	·	·	·	7
COc1ccc([Si](C)(C)[C@H]2[C@H](CCn3cc(CCO)nn3)O[C@@]3(C(=O)N(Cc4ccc(N5C(=O)c6cccc7cccc5c67)cc4)c4ccccc43)[C@@H]2C)cc1	·	0	·	10[16.7 µM]	·	·
O=C(Cc1cccnc1)N1CC(=O)N2[C@H](CO)[C@@H](c3ccc(C#CC4CC4)cc3)[C@@H]2C1	-4	·	·	·	·	2
CC(=C1C(=O)c2ccccc2C1=O)N1CCN(CCN=CC2=C(O)CC(C)(C)CC2=O)CC1	27	·	1	·	5	-3
C[C@@H]1CCCCO[C@H](CN(C)Cc2ccc(C(F)(F)F)cc2)[C@H](C)CN([C@@H](C)CO)C(=O)c2cc(NC(=O)c3ccccc3)ccc2O1	85*	2	·	21[16.7 µM]	·	-23
Cc1ccc(NC(=O)c2ccc(OC(F)(F)F)cc2)cc1S(=O)(=O)N(C)C	13	·	1	62*	-1	-8
O=C(NN1CCCCC1)c1cnn2c(C(F)F)cc(-c3ccccc3)nc12	0	·	1	-4	-12	5
C[C@@H]1CCCCO[C@H](CN(C)C(=O)Nc2ccccc2)[C@H](C)CN([C@@H](C)CO)C(=O)c2cc(NC(=O)Nc3ccc(F)cc3)ccc2O1	5	1	·	-40[16.7 µM]	·	9
Cc1oc2c(c(=O)c1C)C(=O)CC(c1ccccc1)C2 (stereo not given)	·	4	0	·	-6	·
COc1ccc(S(=O)(=O)N(C)C[C@H]2OCCCC[C@@H](C)Oc3ccc(NS(=O)(=O)c4ccc(F)cc4)cc3C(=O)N([C@H](C)CO)C[C@H]2C)cc1	52	-2	·	6[16.7 µM]	·	-7
Cc1ccc(S(=O)(=O)c2nc(-c3ccccc3Cl)oc2N(C)C)cc1	-7	-2	-1	56*	-13	-11
COc1cc(C(=O)NCC(c2cccs2)N2CCOCC2)ccc1OCc1ccc(Cl)cc1 (stereo not given)	99*	0	·	35	·	·
Nc1nc(Cl)cc(N2CCC(c3cc(-c4ccc(Cl)cc4Cl)n[nH]3)CC2)n1	23	6	-2	102*	-1	·
COCC(=O)N(C)C[C@H]1Oc2ncc(-c3ccccc3F)cc2C(=O)N([C@@H](C)CO)C[C@H]1C	2	87*	·	-13[16.7 µM]	·	13
C[C@@H]1CN([C@H](C)CO)C(=O)c2cccc(NS(=O)(=O)c3ccc(Cl)cc3)c2O[C@H]1CN(C)CC1CCCCC1	3	2	·	88*[16.7 µM]	·	1
Cn1c(=O)c([N+](=O)[O-])c(Cl)c2ccccc21	101*	-3	-1	-95	1	88
O=C(NC(=S)NCC1COc2ccccc2O1)c1ccccc1 (stereo not given)	·	161*	0	·	1	·
O=C1c2cccc3c([N+](=O)[O-])ccc(c23)C(=O)N1CCc1ccccn1	13	-4	-1	-27	2	-3
SMILES	PAX8 inh HTS	Cneo AK release	CDK5 inh	HIV Env fusion	dFosB activator	INS-1E GSIS act
O=C(Nc1cccc(Cl)c1)N[C@H]1CC[C@H](CCNC(=O)C2CC2)O[C@H]1CO	-4	-8	·	16[16.7 µM]	·	4
CCc1ccc(Nc2n[n+](-c3ccccc3)c(-c3c(Cl)cccc3Cl)s2)cc1	101*	1	-3	70*	3	2
C[C@@H]1CN([C@@H](C)CO)C(=O)c2cccc(NC(=O)CCCCCC(=O)Nc3ccccc3N)c2O[C@@H]1CN(C)S(=O)(=O)c1cccs1	·	·	·	·	·	5
COC(=O)C1=C(C)N(Cc2ccc(C(F)(F)F)cc2)C(=NCc2ccccc2)NC1c1ccc(C(F)(F)F)cc1 (stereo not given)	84*	·	·	18	·	460*
Cc1cccc2sc(NC(=O)CCNC(=O)c3ccco3)nc12	2	0	0	·	-8	-3
COc1cc2ccc(C(C)=NNC(N)=S)cc2cc1OC	-53	6	·	-103	·	67*
COc1ccc(C(=O)c2ccc(Cl)c([N+](=O)[O-])c2)cc1	108*	·	-2	-18	-4	1
O=C(CCNC(=O)c1ccccc1Cl)NCCC1=CCCCC1	-36	1	-2	58*	-1	4
CN1/C(=C\C=O)C(C)(C)c2ccccc21	15	·	-1	7	23*	-51
COCCCNC(=O)c1sc2ncnc(N3CCc4ccccc4C3)c2c1C	·	-6	1	78*	-16	13
CCC(C)(C)NC(=O)C(c1ccccc1F)N(Cc1ccco1)C(=O)c1csnn1 (stereo not given)	-16	-3	0	53*	-4	·
COc1ccc(Nc2nc(NCCCN3CCOCC3)nc(N)c2[N+](=O)[O-])cc1	2	·	1	-66	9	5
O=C(Cn1nnc(-c2ccc(NC(=O)c3ccccc3F)cc2)n1)NCc1ccc(F)cc1	-2	0	-2	8	3	13
CC(C)C(=O)Nc1ccc2c(c1)C(=O)N(C)[C@@H]1CC[C@H](CC(=O)NCc3cccc(F)c3)O[C@@H]1CO2	2	-4	·	-21[16.7 µM]	·	-8
C#CCOCCOCCOCCNc1nc(N2CCN(C(=O)[C@H](Cc3ccc(O)cc3)n3cc([C@@H](N)C(C)CC)nn3)CC2)nc(N2CCN(C(=O)[C@H](Cc3cc4ccccc4[nH]3)n3cc([C@@H](N)CC(C)C)nn3)CC2)n1 (stereo not given in full)	25	·	·	2	·	-6
CC(C)c1ccc(/C=C/C2=NNC(=O)CC2)cc1	-62	·	0	37	2	8
Fc1ccc(-c2csc3ncnc(N4CCN(c5ccccc5)CC4)c23)cc1	10	-3	2	29	-10	4
COc1cccc(S(=O)(=O)N2CC[C@@H]3[C@H](CO)Nc4ccc(C5=CCCCC5)cc4[C@@H]32)c1	91*	-8	·	·	·	3
CCNC(=O)NC(=O)C(C)OC(=O)c1oc2ccccc2c1CSC1CCCCC1 (stereo not given)	·	-2	1	·	2	108*
O=C(CC(=O)Nc1cccc(F)c1)Nc1cccc(F)c1	-29	3	-1	-12	-2	-3
CCNC(=O)C[C@@H]1CC[C@H]2[C@@H](COC[C@@H](O)CN2Cc2ccc(Cl)c(Cl)c2)O1	-8	-4	·	·	·	2
